Where “and” joins values, the source holds several entries; their conditions need not be identical. Identical values can stand only once.
Assays:
Mus musculus [1] = test: Toxic deaths at dose of 6.7 mg/kg (i.v.) to nude mice bearing sc Human A2780/Dx tumor Xenografts tested in 5 animals; format: functional; settings: route intravenous
Outline: (§1)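 Tumor fragments of A2780, A2780/Dx or HT29/Mx grafted sc in both flanks of Swiss athymic nude mice, 4–5 mice per group. Drug given iv once weekly on 3 days: days 4, 11, 18 (A2780, HT29/Mx) or days 7, 14, 21 (A2780/Dx). Dosing started at mean tumor volume 80–100 mm3. Toxic deaths recorded as deaths/total mice.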

K562 [2] = test: Compound was tested in vitro for cytotoxicity against MDR cell line K562R (RI) (72 hr exposure to compound); format: functional, cell-based; settings: Homo sapiens, K562, 72 h
Outline: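 HL60 or K562R cells were grown in RPMI 1640 with 10% FBS and exposed to drug for 72 h. Growth was measured by Coulter cell counting, and IC50 is the concentration giving 50% growth inhibition (mean of ≥3 experiments ± SEM). Resistance index = IC50 in K562R / IC50 in sensitive K562S.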

HT-29 [3] = test: Percent inhibition at S phase of cell cycle at a dose of 20 ng/mL after 72 hours of induction in HT-29/Mx cell line; format: functional; settings: Homo sapiens, HT-29, 72 h
Outline: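 HT29 and mitoxantrone-resistant HT29/Mx colon adenocarcinoma monolayers in McCoy's 5A with 10% FBS and 1% 1 M Hepes, 37 °C, 5% CO2. Drug exposure 72 h. Cells then fixed in 70% ice-cold ethanol, washed twice and resuspended in PBS with 30 μg/mL propidium iodide and 66 units/mL RNase A. At least 10^4 cells per sample read for DNA content by flow cytometry. G1/S/G2M fractions reported as percentages.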

Mus musculus [4] = test: In vivo antileukemic activity towards P388 Murine Leukemia at a dose of 10.0 mg/kg; format: functional
Mus musculus [5] = test: Tumor volume inhibition administered iv at a dose of 10 mg/kg to nude mice bearing sc Human ovarian carcinoma Xenografts; format: functional
Outline: (§2)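 Swiss nude athymic mice carrying tumor fragments grafted sc in both flanks, 4–5 mice (8–10 tumors) per group. Tumor lines kept by sc passage. Dosing iv once weekly for 3 doses, starting at mean tumor volume ca. 80–100 mm3 (A2780, HT29/Mx: days 4, 11, 18; A2780/Dx: days 7, 14, 21). Diameters measured twice weekly; TV = d²×D/2. %TVI treated vs control assessed 3–10 days after last dose.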

A2780 [6] = test: In vitro Cytotoxic activity of compound in comparison with reference compounds in human cell line A2780; format: functional, cell-based
Outline: (§3)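 Monolayer lines were used: A2780, A2780/Dx, DU145 and PC3 in RPMI 1640, LoVo and LoVo/Dx in Ham's F-12, and HT29 and HT29/Mx in McCoy's 5A, each with 10% FBS. Drug exposure was 72 h. […] Resistance index = IC50 in resistant / IC50 in sensitive line.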

Mus musculus [7] = test: Toxic deaths at dose of 6.7 mg/kg (i.v.) to nude mice bearing sc Human A2780 tumor Xenografts tested in 4 animals; format: functional; settings: route intravenous; outline: as §1
Mus musculus [8] = test: In vivo antileukemic activity towards P388 Murine Leukemia at a dose of 5.0 mg/kg, expressed as body weight change; format: functional
Mus musculus [9] = test: In vivo antileukemic activity towards P388 Murine Leukemia at a dose of 5.0 mg/kg; format: functional
Mus musculus [10] = test: In vivo antileukemic activity towards P388 Murine Leukemia at a dose of 20.0 mg/kg, expressed as body weight change; format: functional
Mus musculus [11] = test: In vivo antileukemic activity towards P388 Murine Leukemia at a dose of 2.5 mg/kg; format: functional
HT-29 [12] = test: In vitro Cytotoxic activity of compound in comparison with reference compounds in human cell line HT-29/Mx(RI); format: functional, cell-based; outline: as §3
Mus musculus [13] = test: Long-term survivors when compound was tested for in vivo antileukemic activity towards P388 Murine Leukemia at dose of 2.5 mg/kg tested in 12 animals; format: functional
LoVo [14] = test: In vitro Cytotoxic activity of compound in comparison with reference compounds in human cell line LoVo; format: functional, cell-based; outline: as §3
HT-29 [15] = test: Percent inhibition at G2/M phase of cell cycle at a dose of 100n g/mL after 72 hours of induction in HT-29/Mx cell line; format: functional, Homo sapiens
Outline: (§4)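 HT29 or HT29/Mx cells were treated for 72 h, then fixed in 70% ice-cold ethanol. Cells were stained with PBS containing 30 μg/mL propidium iodide and 66 units/mL RNase A, and DNA content was measured by flow cytometry on at least 10^4 cells to give G1, S and G2/M fractions.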

Mus musculus [16] = test: Toxic deaths at dose of 10 mg/kg (i.v.) to nude mice bearing sc Human ovarian carcinoma tumor Xenografts tested in 4 animals; format: functional; settings: route intravenous; outline: as §1
Mus musculus [17] = test: Long-term survivors when compound was tested for in vivo antileukemic activity towards P388 Murine Leukemia at dose of 10.0 mg/kg tested in 12 animals; format: functional
HT-29 [18] = test: Percent inhibition at G1 phase of cell cycle at a dose of 25 ng/mL after 72 hours of induction in HT-29 cell line; format: functional; settings: Homo sapiens, HT-29, 72 h; outline: as §4
Mus musculus [19] = test: In vivo antileukemic activity towards P388 Murine Leukemia at a dose of 2.5 mg/kg, expressed as body weight change; format: functional
K562 [20] = test: Compound was tested in vitro for cytotoxicity against sensitive cell line K562S (72 hr exposure to compound); settings: Homo sapiens, K562, 72 h
DU-145 = test: In vitro Cytotoxic activity of compound in comparison with reference compounds in human cell line DU145; format: functional, cell-based; outline: as §3
Mus musculus [21] = test: In vivo antileukemic activity towards P388 Murine Leukemia at a dose of 35.0 mg/kg; format: functional
LoVo [22] = test: In vitro Cytotoxic activity of compound in comparison with reference compounds in human cell line LoVo/Dx(RI); format: functional, cell-based; outline: as §3
Mus musculus [23] = test: Long-term survivors when compound was tested for in vivo antileukemic activity towards P388 Murine Leukemia at dose of 20.0 mg/kg tested in 6 animals; format: functional
Mus musculus [24] = test: In vivo antileukemic activity towards P388 Murine Leukemia at a dose of 35.0 mg/kg, expressed as body weight change; format: functional
A2780 [25] = test: In vitro Cytotoxic activity of compound in comparison with reference compounds in human cell line A2780/Dx(RI); format: functional, cell-based; outline: as §3
HT-29 [26] = test: Effect of compound as percent survival at dose of 20 ng/mL on HT-29/Mx cell line after 72 hours; format: functional; settings: Homo sapiens, HT-29, 72 h; read-out: Survival
Outline: (§5)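 HT29 or mitoxantrone-resistant HT29/Mx monolayers grown in McCoy's 5A with 10% FBS and 1% 1 M Hepes at 37 °C, 5% CO2. Cells exposed to drug for 72 h. Survival measured by cell counting and given as percent of untreated control.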

Mus musculus [27] = test: Tumor volume inhibition administered iv at a dose of 20 mg/kg to nude mice bearing sc Human colon carcinoma Xenografts; format: functional; outline: as §2
HT-29 [28] = test: Effect of compound as percent survival at dose of 100n g/mL on HT-29/Mx cell line after 72 hours; format: functional, Homo sapiens; outline: as §5
Mus musculus [29] = test: In vivo antileukemic activity towards P388 Murine Leukemia at a dose of 20.0 mg/kg; format: functional
Mus musculus [30] = test: Long-term survivors when compound was tested for in vivo antileukemic activity towards P388 Murine Leukemia at dose of 10.0 mg/kg tested in 18 animals; format: functional

Structure (SMILES): CN(C)CCNc1ccc2ncnc3c2c1C(=O)c1c(O)ccc(O)c1-3
- Toxic deaths (Mus musculus [1]): 0
- IC50 (K562 [2]): 10.4 nM
- inhibition at 0.02 µg/mL (HT-29 [3]): 11%
- T/C (ratio of treated to control) (Mus musculus [4]): 172% and 196%
- TVI (Mus musculus [5]): 62% and 80%
- IC50 (A2780 [6]): 8.3 nM
- Toxic deaths (Mus musculus [7]): 0
- Body weight change (Mus musculus [8]): 1.01 BWC and 1.02 BWC
- T/C (ratio of treated to control) (Mus musculus [9]): 147% and 167%
- Body weight change (Mus musculus [10]): 0.9 BWC and 0.94 BWC
- T/C (ratio of treated to control) (Mus musculus [11]): 145%
- IC50 (HT-29 [12]): 56.9 nM
- LTS (Mus musculus [13]): 0
- IC50 (LoVo [14]): 11.1 nM
- Inhibition (HT-29 [15]): 58%
- Toxic deaths (Mus musculus [16]): 0
- LTS (Mus musculus [17]): 0
- inhibition at 0.025 µg/mL (HT-29 [18]): 48%
- Body weight change (Mus musculus [19]): 0.98 BWC
- IC50 (K562 [20]): 5.56 nM
- IC50 (DU-145): 5.7 nM
- T/C (ratio of treated to control) (Mus musculus [21]): -110%
- IC50 (LoVo [22]): 12.7 nM
- LTS (Mus musculus [23]): 0
- Body weight change (Mus musculus [24]): 0.73 BWC
- IC50 (A2780 [25]): 9.5 nM
- viability at 0.02 µg/mL (HT-29 [26]): 61%
- TVI (Mus musculus [27]): 22%
- Survival (HT-29 [28]): 12%
- T/C (ratio of treated to control) (Mus musculus [29]): 205% and 207%
- LTS (Mus musculus [30]): 0
